{
  "source": "ChEMBL document CHEMBL4382192",
  "about": "“Discovery of a potent dual ALK and EGFR T790M inhibitor” (Eur J Med Chem, 2017)",
  "key": {"[1]": {"target": "Tyrosine-protein kinase JAK1 (Homo sapiens) (UniProt P23458)", "sequence (P23458 whole entry, the tested form may be a part)": "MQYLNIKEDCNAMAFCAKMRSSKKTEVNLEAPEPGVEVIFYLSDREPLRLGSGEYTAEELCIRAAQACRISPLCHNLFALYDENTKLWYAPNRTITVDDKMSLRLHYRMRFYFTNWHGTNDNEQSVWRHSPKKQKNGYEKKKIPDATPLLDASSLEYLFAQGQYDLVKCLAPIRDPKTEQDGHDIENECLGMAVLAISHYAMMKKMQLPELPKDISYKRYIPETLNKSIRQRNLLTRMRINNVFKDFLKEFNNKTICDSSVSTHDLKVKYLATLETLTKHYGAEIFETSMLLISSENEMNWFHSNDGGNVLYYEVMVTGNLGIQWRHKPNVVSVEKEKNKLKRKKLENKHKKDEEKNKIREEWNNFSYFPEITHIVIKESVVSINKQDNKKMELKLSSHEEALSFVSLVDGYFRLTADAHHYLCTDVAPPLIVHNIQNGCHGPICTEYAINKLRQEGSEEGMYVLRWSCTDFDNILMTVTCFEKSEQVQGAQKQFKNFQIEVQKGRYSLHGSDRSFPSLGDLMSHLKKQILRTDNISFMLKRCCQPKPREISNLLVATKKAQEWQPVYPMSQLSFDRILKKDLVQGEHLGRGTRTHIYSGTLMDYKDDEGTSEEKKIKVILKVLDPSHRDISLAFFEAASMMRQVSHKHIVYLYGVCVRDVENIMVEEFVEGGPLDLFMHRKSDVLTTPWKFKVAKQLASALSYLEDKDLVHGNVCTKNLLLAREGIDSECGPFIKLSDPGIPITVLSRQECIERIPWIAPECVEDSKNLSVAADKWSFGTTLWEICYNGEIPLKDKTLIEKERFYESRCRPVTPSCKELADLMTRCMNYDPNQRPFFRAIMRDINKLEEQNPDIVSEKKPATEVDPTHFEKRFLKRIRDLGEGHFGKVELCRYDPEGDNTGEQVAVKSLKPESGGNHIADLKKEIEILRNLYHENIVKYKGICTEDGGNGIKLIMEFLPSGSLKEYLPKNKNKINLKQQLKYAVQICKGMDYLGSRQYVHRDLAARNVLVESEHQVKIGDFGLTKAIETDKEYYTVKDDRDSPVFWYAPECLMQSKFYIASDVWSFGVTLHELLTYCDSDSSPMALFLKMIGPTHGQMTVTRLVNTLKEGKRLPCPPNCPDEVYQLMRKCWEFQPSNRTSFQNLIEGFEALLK", "assay": "Binding affinity to wild-type human partial length JAK1 JH2 pseudokinase domain (R537 to D855 residues) expressed in mammalian expression system assessed as residual binding level at 1 uM by Kinomescan method relative to control"}, "[2]": {"target": "Serine/threonine-protein kinase LATS1 (Homo sapiens) (UniProt O95835)", "assay": "Binding affinity to wild-type human partial length LATS1 (Q678 to V1130 residues) expressed in bacterial expression system assessed as residual binding level at 1 uM by Kinomescan method relative to control"}, "[3]": {"target": "Ephrin type-A receptor 1 (Homo sapiens) (UniProt P21709)", "assay": "Binding affinity to wild-type human partial length EPHA1 (V588 to I913 residues) expressed in bacterial expression system assessed as residual binding level at 1 uM by Kinomescan method relative to control"}, "[4]": {"test_system": "Proto-oncogene tyrosine-protein kinase receptor Ret (Homo sapiens), P07949 [V804L]", "assay": "Binding affinity to human partial length RET V804L mutant (E713 to D1014 residues) expressed in bacterial expression system assessed as residual binding level at 1 uM by Kinomescan method relative to control", "method_in_brief": "(§1)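 Kinome-wide selectivity panel run by the KINOMEscan method, with the test compound at a single concentration of 1 μM. Wild-type and mutant kinases were profiled in the same screen.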"}, "[5]": {"target": "Calcium/calmodulin-dependent protein kinase type II subunit beta (Homo sapiens) (UniProt Q13554)", "assay": "Binding affinity to wild-type human partial length CAMK2B (M1 to Q380 residues) expressed in bacterial expression system assessed as residual binding level at 1 uM by Kinomescan method relative to control"}, "[6]": {"target": "Tyrosine-protein kinase Fgr (Homo sapiens) (UniProt P09769)", "sequence (P09769 2-529 limits assumed)": "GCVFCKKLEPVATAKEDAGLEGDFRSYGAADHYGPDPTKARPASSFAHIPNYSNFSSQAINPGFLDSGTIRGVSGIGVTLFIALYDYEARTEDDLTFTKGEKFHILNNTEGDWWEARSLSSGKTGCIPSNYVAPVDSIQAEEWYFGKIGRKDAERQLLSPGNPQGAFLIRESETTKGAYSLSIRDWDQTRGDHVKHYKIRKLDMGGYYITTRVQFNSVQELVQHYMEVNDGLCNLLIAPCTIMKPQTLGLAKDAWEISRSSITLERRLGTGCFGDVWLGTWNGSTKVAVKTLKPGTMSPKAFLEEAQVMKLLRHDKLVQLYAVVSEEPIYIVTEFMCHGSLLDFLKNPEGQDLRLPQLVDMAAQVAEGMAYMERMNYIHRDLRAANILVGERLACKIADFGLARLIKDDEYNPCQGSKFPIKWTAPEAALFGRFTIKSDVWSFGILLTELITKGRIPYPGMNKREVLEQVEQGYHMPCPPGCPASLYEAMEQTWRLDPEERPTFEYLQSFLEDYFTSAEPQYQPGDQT", "assay": "Binding affinity to wild-type human partial length FGR (L233 to T529 residues) expressed in bacterial expression system assessed as residual binding level at 1 uM by Kinomescan method relative to control"}, "[7]": {"target": "Tyrosine-protein kinase Tec (Homo sapiens) (UniProt P42680)", "assay": "Binding affinity to wild-type human partial length TEC (L341 to D620 residues) expressed in bacterial expression system assessed as residual binding level at 1 uM by Kinomescan method relative to control"}, "[8]": {"assay": "Drug uptake in mouse lung at 10 mg/kg, po after 2 hrs", "format": "ADME, organism-based", "conditions": "read-out: Drug uptake"}, "[9]": {"target": "Glycogen synthase kinase-3 beta (Homo sapiens) (UniProt P49841)", "sequence (P49841 whole entry, looked up, the tested form may be a part)": "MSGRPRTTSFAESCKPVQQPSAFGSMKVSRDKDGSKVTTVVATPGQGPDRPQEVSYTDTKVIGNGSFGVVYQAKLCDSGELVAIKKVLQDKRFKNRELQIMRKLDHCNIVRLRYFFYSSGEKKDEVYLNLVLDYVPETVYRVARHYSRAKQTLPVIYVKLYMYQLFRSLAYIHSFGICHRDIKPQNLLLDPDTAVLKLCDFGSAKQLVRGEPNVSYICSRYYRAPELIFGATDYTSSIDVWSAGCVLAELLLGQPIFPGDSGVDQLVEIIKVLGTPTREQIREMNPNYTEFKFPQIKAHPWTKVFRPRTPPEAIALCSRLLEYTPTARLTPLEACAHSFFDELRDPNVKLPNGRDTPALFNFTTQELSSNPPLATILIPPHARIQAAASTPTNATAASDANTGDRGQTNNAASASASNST", "assay": "Binding affinity to wild-type human full length GSK3B (M1 to T433 residues) expressed in mammalian expression system assessed as residual binding level at 1 uM by Kinomescan method relative to control", "method_in_brief": "(§2)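 Single-point kinome-wide KINOMEscan binding panel, test compound at 1 μM, run by the provider's standard protocol.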"}, "[10]": {"target": "Serine/threonine-protein kinase SIK3 (Homo sapiens) (UniProt Q9Y2K2)", "assay": "Binding affinity to wild-type human partial length QSK (A90 to L395 residues) expressed in mammalian expression system assessed as residual binding level at 1 uM by Kinomescan method relative to control"}, "[11]": {"target": "Serine/threonine-protein kinase VRK2 (Homo sapiens) (UniProt Q86Y07)", "assay": "Binding affinity to wild-type human partial length VRK2 (M1 to T336 residues) expressed in mammalian expression system assessed as residual binding level at 1 uM by Kinomescan method relative to control"}, "[12]": {"target": "Cyclin-dependent kinase 2 (Homo sapiens) (UniProt P24941)", "assay": "Binding affinity to wild-type human full length CDK2 (M1 to L298 residues) expressed in bacterial expression system assessed as residual binding level at 1 uM by Kinomescan method relative to control"}, "[13]": {"target": "3-phosphoinositide-dependent protein kinase 1 (Homo sapiens) (UniProt O15530)", "sequence (O15530 whole entry, the tested form may be a part)": "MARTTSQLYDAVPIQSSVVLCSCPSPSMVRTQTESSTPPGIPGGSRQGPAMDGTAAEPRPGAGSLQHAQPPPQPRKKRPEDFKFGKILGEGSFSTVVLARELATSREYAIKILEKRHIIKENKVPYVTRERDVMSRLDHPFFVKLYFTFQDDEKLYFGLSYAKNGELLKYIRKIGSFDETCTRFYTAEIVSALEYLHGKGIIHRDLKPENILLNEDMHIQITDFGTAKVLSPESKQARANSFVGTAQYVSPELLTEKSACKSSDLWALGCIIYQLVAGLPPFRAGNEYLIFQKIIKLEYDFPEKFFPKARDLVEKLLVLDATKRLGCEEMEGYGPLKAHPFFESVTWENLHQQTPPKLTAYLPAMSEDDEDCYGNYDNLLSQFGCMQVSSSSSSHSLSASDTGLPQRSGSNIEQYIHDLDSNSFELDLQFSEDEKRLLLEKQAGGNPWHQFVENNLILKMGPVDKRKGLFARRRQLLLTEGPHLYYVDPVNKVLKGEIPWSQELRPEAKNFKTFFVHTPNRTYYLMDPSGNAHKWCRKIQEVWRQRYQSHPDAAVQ", "assay": "Binding affinity to wild-type human full length PDPK1 (M1 to Q556 residues) expressed in bacterial expression system assessed as residual binding level at 1 uM by Kinomescan method relative to control", "method_in_brief": "as §2"}, "[14]": {"assay": "Drug uptake in mouse plasma at 2 mg/kg, iv after 2 hrs", "format": "ADME, organism-based"}, "[15]": {"target": "Mitogen-activated protein kinase kinase kinase 11 (Homo sapiens) (UniProt Q16584)", "assay": "Binding affinity to wild-type human partial length MLK3 (I77 to W399 residues) expressed in bacterial expression system assessed as residual binding level at 1 uM by Kinomescan method relative to control"}, "[16]": {"target": "Homeodomain-interacting protein kinase 2 (Homo sapiens) (UniProt Q9H2X6)", "assay": "Binding affinity to wild-type human partial length HIPK2 (M153 to S564 residues) expressed in mammalian expression system assessed as residual binding level at 1 uM by Kinomescan method relative to control"}, "[17]": {"target": "Ribosomal protein S6 kinase alpha-5 (Homo sapiens) (UniProt O75582)", "assay": "Binding affinity to wild-type human partial length N-terminal RPS6KA5 kinase domain 1 expressed in bacterial expression system assessed as residual binding level at 1 uM by Kinomescan method relative to control"}, "[18]": {"target": "Mitogen-activated protein kinase kinase kinase 6 (Homo sapiens) (UniProt O95382)", "assay": "Binding affinity to wild-type human partial length ASK2 (M278 to R972 residues) expressed in mammalian expression system assessed as residual binding level at 1 uM by Kinomescan method relative to control"}, "[19]": {"target": "Serine/threonine-protein kinase Nek1 (Homo sapiens) (UniProt Q96PY6)", "assay": "Binding affinity to wild-type human partial length NEK1 (M1 to K278 residues) expressed in bacterial expression system assessed as residual binding level at 1 uM by Kinomescan method relative to control"}, "[20]": {"test_system": "Epidermal growth factor receptor (Homo sapiens), P00533 [G719C]", "assay": "Binding affinity to human partial length EGFR G719C mutant (R669 to V1011 residues) expressed in bacterial expression system assessed as residual binding level at 1 uM by Kinomescan method relative to control", "method_in_brief": "as §1"}, "[21]": {"target": "Serine/threonine-protein kinase N1 (Homo sapiens) (UniProt Q16512)", "assay": "Binding affinity to wild-type human partial length PKN1 (E598 to C948 residues) expressed in bacterial expression system assessed as residual binding level at 1 uM by Kinomescan method relative to control"}, "[22]": {"test_system": "Mast/stem cell growth factor receptor Kit (Homo sapiens), P10721 [D816H]", "sequence (P10721 whole entry D816H, the tested form may be a part)": "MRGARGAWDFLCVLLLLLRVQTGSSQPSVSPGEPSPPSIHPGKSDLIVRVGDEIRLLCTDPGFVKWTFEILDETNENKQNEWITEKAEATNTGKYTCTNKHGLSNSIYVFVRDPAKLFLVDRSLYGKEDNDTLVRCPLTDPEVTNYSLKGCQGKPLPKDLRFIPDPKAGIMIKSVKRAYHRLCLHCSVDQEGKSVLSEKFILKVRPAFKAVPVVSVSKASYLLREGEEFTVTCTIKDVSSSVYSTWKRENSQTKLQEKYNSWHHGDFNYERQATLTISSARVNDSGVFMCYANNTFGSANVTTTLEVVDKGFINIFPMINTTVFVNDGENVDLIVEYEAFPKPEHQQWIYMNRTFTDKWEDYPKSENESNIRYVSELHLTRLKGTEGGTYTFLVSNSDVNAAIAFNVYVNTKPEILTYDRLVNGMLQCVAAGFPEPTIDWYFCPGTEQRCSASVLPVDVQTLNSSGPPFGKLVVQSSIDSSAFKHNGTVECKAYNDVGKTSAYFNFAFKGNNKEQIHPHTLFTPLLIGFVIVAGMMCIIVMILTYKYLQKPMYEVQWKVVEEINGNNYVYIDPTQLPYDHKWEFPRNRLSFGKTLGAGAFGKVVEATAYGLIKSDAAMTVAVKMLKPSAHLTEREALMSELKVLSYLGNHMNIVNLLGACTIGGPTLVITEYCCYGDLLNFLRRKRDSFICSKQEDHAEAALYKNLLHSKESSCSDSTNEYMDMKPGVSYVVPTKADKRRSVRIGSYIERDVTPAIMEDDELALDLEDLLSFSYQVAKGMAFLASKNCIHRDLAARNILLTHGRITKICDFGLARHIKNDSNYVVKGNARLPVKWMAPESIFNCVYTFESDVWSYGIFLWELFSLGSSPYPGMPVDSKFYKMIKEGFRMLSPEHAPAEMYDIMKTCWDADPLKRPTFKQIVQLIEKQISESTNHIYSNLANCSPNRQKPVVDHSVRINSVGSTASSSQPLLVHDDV", "assay": "Binding affinity to human partial length KIT D816H mutant (I571 to D952 residues) expressed in mammalian expression system assessed as residual binding level at 1 uM by Kinomescan method relative to control", "method_in_brief": "as §1"}, "[23]": {"target": "Casein kinase I isoform gamma-2 (Homo sapiens) (UniProt P78368)", "assay": "Binding affinity to wild-type human full length CSNK1G2 (M1 to K415 residues) expressed in bacterial expression system assessed as residual binding level at 1 uM by Kinomescan method relative to control"}, "[24]": {"target": "SRSF protein kinase 2 (Homo sapiens) (UniProt P78362)", "sequence (P78362 whole entry, looked up, the tested form may be a part)": "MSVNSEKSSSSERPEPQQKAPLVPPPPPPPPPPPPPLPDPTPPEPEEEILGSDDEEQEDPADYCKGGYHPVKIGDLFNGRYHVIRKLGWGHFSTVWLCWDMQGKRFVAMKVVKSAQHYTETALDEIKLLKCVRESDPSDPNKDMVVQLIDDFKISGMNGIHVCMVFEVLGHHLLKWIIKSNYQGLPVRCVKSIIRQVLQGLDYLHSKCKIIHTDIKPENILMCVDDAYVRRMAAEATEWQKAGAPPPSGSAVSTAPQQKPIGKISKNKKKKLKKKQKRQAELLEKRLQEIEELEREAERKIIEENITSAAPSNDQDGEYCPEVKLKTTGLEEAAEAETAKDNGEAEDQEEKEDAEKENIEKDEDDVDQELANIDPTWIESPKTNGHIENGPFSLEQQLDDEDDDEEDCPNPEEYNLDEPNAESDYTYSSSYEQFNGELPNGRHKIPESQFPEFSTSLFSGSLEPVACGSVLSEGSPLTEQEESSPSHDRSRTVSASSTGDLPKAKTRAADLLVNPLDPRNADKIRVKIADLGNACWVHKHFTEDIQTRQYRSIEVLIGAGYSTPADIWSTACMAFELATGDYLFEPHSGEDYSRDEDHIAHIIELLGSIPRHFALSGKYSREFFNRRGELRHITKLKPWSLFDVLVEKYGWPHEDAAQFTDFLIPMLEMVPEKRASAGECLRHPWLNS", "assay": "Binding affinity to wild-type human full length SRPK2 (M1 to S686 residues) expressed in bacterial expression system assessed as residual binding level at 1 uM by Kinomescan method relative to control", "method_in_brief": "as §2"}, "[25]": {"target": "Bone morphogenetic protein receptor type-1A (Homo sapiens) (UniProt P36894)", "sequence (P36894 whole entry, the tested form may be a part)": "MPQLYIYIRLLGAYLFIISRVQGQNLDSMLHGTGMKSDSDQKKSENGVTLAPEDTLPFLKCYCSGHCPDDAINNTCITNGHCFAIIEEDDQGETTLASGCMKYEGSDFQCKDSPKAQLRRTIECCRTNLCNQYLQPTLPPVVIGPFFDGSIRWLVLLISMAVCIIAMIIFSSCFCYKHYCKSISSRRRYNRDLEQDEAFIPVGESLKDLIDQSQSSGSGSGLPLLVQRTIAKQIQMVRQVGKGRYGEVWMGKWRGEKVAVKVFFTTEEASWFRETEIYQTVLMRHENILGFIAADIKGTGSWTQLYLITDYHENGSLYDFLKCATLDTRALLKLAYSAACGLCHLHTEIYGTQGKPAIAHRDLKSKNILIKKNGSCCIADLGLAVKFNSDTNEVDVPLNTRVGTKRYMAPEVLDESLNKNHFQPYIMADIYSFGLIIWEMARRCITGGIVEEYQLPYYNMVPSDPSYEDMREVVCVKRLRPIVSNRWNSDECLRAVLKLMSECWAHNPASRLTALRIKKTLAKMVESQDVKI", "assay": "Binding affinity to wild-type human partial length BMPR1A (Q214 to I532 residues) expressed in bacterial expression system assessed as residual binding level at 1 uM by Kinomescan method relative to control"}},
  "data": [
    {"smiles": "C=CC(=O)Nc1cc(Nc2ncc(Cl)c(Nc3ccccc3S(=O)(=O)C(C)C)n2)c(OC)cc1N(C)CCN(C)C", "values": [
      {"measurement": "Activity", "setting": "[1]", "result": 63, "unit": "%"},
      {"measurement": "Activity", "setting": "[2]", "result": 82, "unit": "%"},
      {"measurement": "Activity", "setting": "[3]", "result": 12, "unit": "%"},
      {"measurement": "Activity", "setting": "[4]", "result": 14, "unit": "%"},
      {"measurement": "Activity", "setting": "[5]", "result": 48, "unit": "%"},
      {"measurement": "Activity", "setting": "[6]", "result": 57, "unit": "%"},
      {"measurement": "Activity", "setting": "[7]", "result": 1, "unit": "%"},
      {"measurement": "concentration at 2 h", "setting": "[8]", "result": 4.64, "unit": "µM"},
      {"measurement": "Activity", "setting": "[9]", "result": 93, "unit": "%"},
      {"measurement": "Activity", "setting": "[10]", "result": 61, "unit": "%"},
      {"measurement": "Activity", "setting": "[11]", "result": 98, "unit": "%"},
      {"measurement": "Activity", "setting": "[12]", "result": 83, "unit": "%"},
      {"measurement": "Activity", "setting": "[13]", "result": 94, "unit": "%"},
      {"measurement": "concentration at 2 h", "setting": "[14]", "result": 0.1, "unit": "µM"},
      {"measurement": "Activity", "setting": "[15]", "result": 82, "unit": "%"},
      {"measurement": "Activity", "setting": "[16]", "result": 94, "unit": "%"},
      {"measurement": "Activity", "setting": "[17]", "result": 85, "unit": "%"},
      {"measurement": "Activity", "setting": "[18]", "result": 21, "unit": "%"},
      {"measurement": "Activity", "setting": "[19]", "result": 68, "unit": "%"},
      {"measurement": "Activity", "setting": "[20]", "result": 0.95, "unit": "%"},
      {"measurement": "Activity", "setting": "[21]", "result": 41, "unit": "%"},
      {"measurement": "Activity", "setting": "[22]", "result": 41, "unit": "%"},
      {"measurement": "Activity", "setting": "[23]", "result": 74, "unit": "%"},
      {"measurement": "Activity", "setting": "[24]", "result": 99, "unit": "%"},
      {"measurement": "Activity", "setting": "[25]", "result": 65, "unit": "%"}
    ]}
  ]
}
